# Bioassay records deposited in PubChem BioAssay by several laboratories.
# Compounds with a hit are over-represented: about 0.74% of the library has one in this group of screens.
# Biofilm kill mix – mixtures killing C. albicans biofilm. C. albicans biofilm persisters + clotrimazole, fluorescence viability; primary screen in compound mixtures of four per well. inhibition, % at 7.6 µM. actives 0.02% (n = 120,000). AID 1242;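 active = inhibition above 30.3% in the primary screen of four-compound pools, then above 30% when the compound was retested; inconclusive = passed the primary limit but could not be retested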;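 note: compounds exposed to preformed 24 h biofilms for 48 h; 0% = untreated biofilm control and 100% = clotrimazole plus chlorhexidine kill blank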
#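 Probe or stimulus – Clotrimazole 50 µg/mL co-treatment · System – C. albicans biofilms · Schedule – 24 h biofilm formation, then 48 h compound exposure, 37 °C · Evaluation – percent inhibition of biofilm viability · Technique – 2-h Alamar Blue fluorescence, 535/590 nm excitation/emission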
# RGS4-Gao reg – human RGS4-Galphao interaction regulation | Multiplexed bead flow cytometry, RGS4-Galphao binding; actives lie on both sides | binding response (% of control), % at 10 µM | P09471 | AID 1415 | actives 0.33% (n = 220,000); in the data active = binding response below about 49% or above about 150%; inactive = in between;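 note: fluorescent Galphao activated with aluminum fluoride binding bead-coupled RGS4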
# Target sequence (P09471 whole entry, looked up): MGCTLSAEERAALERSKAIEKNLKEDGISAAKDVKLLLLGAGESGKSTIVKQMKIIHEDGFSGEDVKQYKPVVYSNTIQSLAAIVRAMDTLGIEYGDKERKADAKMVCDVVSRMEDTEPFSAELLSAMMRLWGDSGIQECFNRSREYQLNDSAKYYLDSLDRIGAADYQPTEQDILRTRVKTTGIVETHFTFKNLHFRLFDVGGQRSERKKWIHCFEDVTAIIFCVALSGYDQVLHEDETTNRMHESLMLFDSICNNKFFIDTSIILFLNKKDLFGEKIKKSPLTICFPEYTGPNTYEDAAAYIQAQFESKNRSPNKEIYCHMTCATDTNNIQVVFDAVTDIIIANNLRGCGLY
# RGS7-Gao reg – human RGS7-Galphao interaction regulation; P09471; Multiplexed bead flow cytometry, RGS7-Galphao binding; actives lie on both sides; binding response (% of control), % at 10 µM; actives 0.35% (n = 220,000); AID 1439; in the data active = binding response below about 49% or above about 150%; inconclusive = no clear call, values can overlap the other calls; inactive = in between;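 note: fluorescent Galphao held in activated GDP-AlF4 state binding bead-coupled RGS7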
# RGS16-Gao – regulators of human RGS16-Galphao interaction | bead-based flow cytometry RGS16-Galphao binding, fluorescence; actives lie on both sides | AID 1441 | O15492+P09471 | binding response (% of control), % at 10 µM | actives 0.38% (n = 220,000);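 note: Galphao activated by GDP with aluminum fluoride before binding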
# Target sequence (O15492 whole entry, looked up): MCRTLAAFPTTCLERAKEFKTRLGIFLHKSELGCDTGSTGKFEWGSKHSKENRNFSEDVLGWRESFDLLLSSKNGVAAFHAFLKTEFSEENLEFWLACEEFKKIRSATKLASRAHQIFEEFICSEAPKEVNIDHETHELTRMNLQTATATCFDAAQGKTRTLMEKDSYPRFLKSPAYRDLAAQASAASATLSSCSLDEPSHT
# Target sequence (P09471 whole entry, looked up): as the sequence (P09471 whole entry, looked up) above
# RGS8-Gao reg – human RGS8-Galphao interaction regulation; response (percent of control binding), % at 10 µM; P09471; actives 0.34% (n = 220,000); multiplexed bead flow cytometry, RGS8-Galphao binding; actives lie on both sides; AID 1423; in the data active = response below about 60% or above about 140%; inactive = in between;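 note: Galphao activated as the GDP aluminium fluoride complex binding bead-coupled RGS8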
# RGS-Gao – modulates binding between human RGS4 and Galphao. multiplexed bead flow cytometry, RGS–Galpha-o binding. AID 1504. shares compounds with RGS16-Gao. RGS4–Galpha-o binding response, % at 10 µM. actives 99% (n = 1,600);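 note: fluorescently labeled Galpha-o bound to GDP with aluminium fluoride binding biotinylated RGS beads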
# Avidin counter – interferes with biotinylated probe binding to avidin beads | inhibition, % at 10 µM | 1,700 tested, under 10 active | shares compounds with RGS16-Gao | streptavidin beads, fluorescein-biotin binding, flow cytometry | AID 1783;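 active = inhibition above 50%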;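 note: median green fluorescence of gated singlet beads compared with DMSO control wells; 0% = DMSO wells and 100% = complete loss of bead fluorescence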
# RGS8-Gao confirm – confirmation of regulators of human RGS8-Galphao interaction; bead-based flow cytometry RGS8-Galphao binding, fluorescence; actives lie on both sides; AID 1836; shares compounds with RGS16-Gao; binding response (% of control), % at 10 µM; actives 3% (n = 1,700); in the data active = binding response below about 72% or above about 130%; inactive = in between;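 note: Galphao activated as GDP AlF4 complex before binding bead RGS8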
# RGS7-Gao single – confirmation of regulators of human RGS7-Galphao interaction; shares compounds with RGS16-Gao; bead-based flow cytometry RGS7-Galphao binding; actives lie on both sides; response (percent of control binding), % at 10 µM; actives 7.8% (n = 1,700); AID 1837; in the data active = response below about 75% or above about 130%; inactive = in between;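 note: fluorescent Galphao activated with GDP and aluminum fluoride binding bead-coupled RGS7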
# RGS16-Gao single – confirmation of regulators of human RGS16-Galphao interaction. shares compounds with RGS16-Gao. actives 4% (n = 1,700). response (% of control binding), % at 10 µM. bead-based flow cytometry, RGS16-Galphao binding; actives lie on both sides; in the data active = response below about 74% or above about 130%; inactive = in between;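 note: Galphao activated as the GDP aluminium fluoride complex binding bead-coupled RGS16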
# RGS4-Gao confirm – RGS4-Galphao interaction regulation, single point confirmation; shares compounds with RGS16-Gao; RGS4-Galphao binding, multiplexed bead flow cytometry; actives lie on both sides; binding response (% of control), % at 10 µM; actives 4% (n = 1,700); in the data active = binding response below about 74% or above about 130%; inactive = in between
# RGS19-Gao conf – RGS19-Galphao interaction regulation, single point confirmation; shares compounds with RGS16-Gao; bead-based flow cytometry RGS19-Galphao binding; actives lie on both sides; response (percent of control binding), % at 10 µM; actives 5% (n = 1,700); AID 1841; in the data active = response below about 50% or above about 160%; inactive = in between;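 note: 100% = no compound control and 0% = blank background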
# An asterisk follows results filed as active; u = inconclusive; x = not tested or not shown; [ ] = another dose, or the depositor's remark. Unless noted, the rule behind the calls is not given here.
SMILES,Biofilm kill mix,RGS4-Gao reg,RGS7-Gao reg,RGS16-Gao,RGS8-Gao reg,Avidin counter,RGS8-Gao confirm,RGS7-Gao single,RGS16-Gao single,RGS4-Gao confirm,RGS19-Gao conf,others
Cc1c(C(=O)NC(C)CCc2ccccc2)cccc1[N+](=O)[O-] (stereo unspecified),x,105.6,104.0,113.4,106.1,x,x,x,x,x,x,
Cc1cccc(-c2nc(CSCC(=O)NCCCN3CCOCC3)c(C)o2)c1,x,101.8,103.3,104.5,99.7,x,x,x,x,x,x,
Cc1cc(NC(=O)CSc2nc(-c3ccccc3)cs2)no1,x,x,x,x,x,-0.6,98.1,99.5,96.8,98.9,117.5,
Fc1ccccc1N1CC(c2ccccc2)C(c2cccs2)=N1 (stereo unspecified),x,20.6*,14.7*,-8.5,9.2*,0.1,98.2,95.8,93.0,95.7,69.6,
O=C(Nc1cccc(F)c1)C1CCN(C(=O)c2ccc(Cl)cc2)CC1,10.4,74.5,83.0,18.0*,69.7,-1.7,99.9,97.9,98.4,97.6,107.9,RGS-Gao=74.5*
OC12CCCCC1C(c1ccc3c(c1)OCO3)N(Cc1ccccc1F)CC2 (stereo unspecified),x,113.4,158.4*[activator],106.2,101.3,0.6,97.8,101.9,97.1,100.5,96.2,RGS-Gao=113.4*
COc1ccccc1Nc1nc(N)nc(CN2CCC(Cc3ccccc3)CC2)n1,x,178.2*[activator],161.8*[activator],-460.7,164.8*[activator],1.0,95.3,94.8,96.5,97.0,88.6,
COc1ccc(NC(=S)N2CCCN(Cc3cc(C)ccc3C)C2)cc1,12.7,90.4,82.7,90.9,95.0,x,x,x,x,x,x,
Cc1noc(C)c1S(=O)(=O)N(C)CC(=O)Nc1ccc(F)cc1,x,104.5,105.2,103.8,99.8,x,x,x,x,x,x,
C/C(CC(=O)Nc1ccccn1)=N\NC(=O)c1ccc2ccccc2c1,-9.1,107.4,104.9,210.7*[activator],122.2,0.9,94.9,88.9,92.5,90.9,95.7,RGS-Gao=107.4*
COc1cc(O)oc1C=Nc1ccc(C(F)(F)F)cc1,x,94.2,95.3,93.8,100.0,x,x,x,x,x,x,
COc1ccc(OC)c(NC(=O)CSc2nnc(CNC(=O)COc3ccc(Cl)cc3)o2)c1,x,105.2,159.5*[activator],117.5,104.3,-1.9,104.2,104.5,105.7,104.3,100.1,RGS-Gao=105.2*
CCOC(=O)c1cccc(-n2c(C)nc3ccccc3c2=O)c1,x,96.5,99.7,72.6,90.7,x,x,x,x,x,x,
COc1cccc(C(=O)NC2CC3CCCC(C2)N3S(=O)(=O)c2ccccc2)c1 (stereo unspecified),19.0,99.5,u,102.7,101.6,x,x,x,x,x,x,
CN(C)C(=O)CSc1nnc(-c2ccc(F)cc2)c2ccccc12,7.3,27.9*,u,30.6,50.9*,-1.0,104.8,111.5,105.9,108.4,97.3,
Nc1cccc(S(=O)(=O)NC2=NCCC2)c1,x,119.0,114.0,393.0,148.7*[activator],x,x,x,x,x,x,RGS-Gao=119.0*
N#Cc1c(-c2ccccc2)nc(SCC(=O)N(c2ccccc2)c2ccccc2)[nH]c1=O,9.2,76.7,51.1,6.4,49.7*,1.3,104.5,101.5,103.6,100.0,108.2,RGS-Gao=76.7*
O=C(CSc1ncn[nH]1)c1cc2ccccc2o1,2.4,265.4*[activator],243.0*[activator],219.4*[activator],111.9,-0.7,98.2,99.9,96.1,96.0,70.2,
CC(=O)c1ccc(NC(=O)/C(=C\c2cccs2)NC(=O)c2ccco2)cc1,9.5,102.0,103.2,103.6,102.0,x,x,x,x,x,x,
CCc1nnc(NC(=O)CCc2ccc(C)o2)s1,x,169.8*[activator],158.4*[activator],165.5,151.1*[activator],1.0,99.6,104.7,102.5,102.2,100.7,
OC1(C(F)(F)F)CC(c2ccc3ccccc3c2)=NO1 (stereo unspecified),17.9,87.6,u,92.5,98.5,x,x,x,x,x,x,
COc1ccc(NC(=S)N2CCNC(=O)C2CC(=O)Nc2cccc(Cl)c2C)cc1 (stereo unspecified),6.6,94.8,94.3,9.7*,78.8,-0.5,95.2,94.5,93.7,95.8,92.0,RGS-Gao=94.8*
CC(Sc1ncnc2ccccc12)C(=O)Nc1ccc2c(c1)OCO2 (stereo unspecified),x,x,x,x,x,1.0,103.4,91.7,105.6,96.6,102.6,
c1ccc(-c2nc3ccccc3[nH]2)nc1,14.0,169.9*[activator],157.5*[activator],167.3,154.4*[activator],-0.3,98.7,101.8,98.6,99.2,109.8,
Cc1nn(CC(=O)N2CCc3ccccc3C2)c(C)c1[N+](=O)[O-],26.2,98.7,97.5,105.6,100.1,x,x,x,x,x,x,
SMILES,Biofilm kill mix,RGS4-Gao reg,RGS7-Gao reg,RGS16-Gao,RGS8-Gao reg,Avidin counter,RGS8-Gao confirm,RGS7-Gao single,RGS16-Gao single,RGS4-Gao confirm,RGS19-Gao conf,others
C=CCNC(=S)N1CCN(C2CCCCC2)CC1,20.9,95.0,u,88.6,92.9,x,x,x,x,x,x,
Cc1cc(C)cc(NC(=O)c2nccnc2C(=O)O)c1,x,101.4,100.5,102.4,101.5,x,x,x,x,x,x,
COc1cc(OC)nc(NC(=O)NS(=O)(=O)c2ccc(OC(F)(F)F)cc2)n1,x,98.7,102.8,100.8,100.1,x,x,x,x,x,x,
COc1ccc(CC(=O)Nc2ccccc2N2CCCCC2)cc1OC,7.0,97.6,u,99.8,101.5,x,x,x,x,x,x,
Cn1c(=O)c(Oc2ccc(Cl)cc2)c(O)c2ccccc21,15.4,102.7,102.3,114.6,105.9,x,x,x,x,x,x,
Cc1ccccc1-n1cnc2c(sc3nc(N4CCOCC4)c4c(c32)CCCC4)c1=O,-3.9,100.3,u,100.9,101.4,x,x,x,x,x,x,
Cc1cccc(/C(N)=N/OC(=O)C23CC4CC(CC(C4)C2)C3)c1,19.4,80.1,82.0,12.1*,55.7*,-0.7,103.5,102.7,103.3,100.9,104.1,RGS-Gao=80.1*
CC(C)(C)C(=O)CSc1nc(N)cc(=O)[nH]1,13.8,99.2,104.3,103.3,100.6,x,x,x,x,x,x,
C/C(=N\NC(=O)CC#N)C1COc2ccccc2O1 (stereo unspecified),24.3,101.5,104.6,109.5,103.0,x,x,x,x,x,x,
COc1ccc(C(=O)/C=C/Nc2ccc(S(=O)(=O)Nc3onc(C)c3C)cc2)cc1,11.0,101.0,102.6,96.4,100.2,x,x,x,x,x,x,
